Source: ChEMBL document CHEMBL4414577, “Discovery of Pyrrolo[2,3-b]pyridine (1,7-Dideazapurine) Nucleoside Analogues as Anti-Trypanosoma cruzi Agents” (J Med Chem, 2019)
Activity calls are given as the source filed them. The rule behind the calls is not given here.

Columns and labels:
[1] = target: T1, UDP-glucuronosyltransferases (UGTs) (Homo sapiens, UniProt O60656+O75310+O75795+P06133+P0DTE4+P0DTE5+P16662+P19224+P22309+P22310+P35503+P35504+P36537+P54855+Q6UWM9+Q9BY64+Q9HAW7+Q9HAW8+Q9HAW9); experiment: Drug metabolism in human liver S9 fraction assessed as UGT-mediated metabolism by measuring compound remaining at 5 uM incubated for 30 mins in presence of UDPGA by UPLC-MS analysis; assay type: ADME, subcellular; details: read-out: Stability
In short: (§1)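 Compound incubated with male mouse, rat, dog or pooled human S9 fractions, with NADPH (phase I) or […], sampled at 0, 15, 30 and 60 min. Read-out is percent parent remaining. Two independent experiments of two biological replicates; diclofenac and fluconazole used as assay controls.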

[2] = Drug metabolism in rat liver microsomes assessed as CYP450-mediated metabolism by measuring parent compound remaining at 5 uM measured immediately in presence of NADPH by UPLC-MS analysis; assay type: ADME; details: read-out: Stability; in short: as §1
Trypanosoma cruzi [3] = experiment: Antitrypanosomal activity against Trypanosoma cruzi Y amastigotes infected in Swiss mouse primary cardiac cells incubated for 168 hrs with media replenishment for every 48 hrs followed by compound washout and measured after 168 hrs by light microscopic method; assay type: functional, organism-based
In short: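 Cardiac cells plated 24 h, then infected 24 h at 37 °C with Y-strain bloodstream trypomastigotes (parasite:host 10:1) and washed. Serial dilutions (up to 5 µM) for 168 h at 37 °C, drug medium renewed every 48 h. PBS rinse, 168 h drug-free. Giemsa-stained; infected cells and parasites per cell scored in 200 cells. EC50 from infection-index inhibition; two experiments, duplicate.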

[4] = Cytotoxicity against human MRC5 SV2 cells assessed as reduction in cell viability incubated for 3 days by resazurin dye based assay; details: MRC-5 SV2, 72 h
[5] = Drug metabolism in dog liver microsomes assessed as UGT-mediated metabolism by measuring compound remaining at 5 uM incubated for 15 mins in presence of UDPGA by UPLC-MS analysis; assay type: ADME, Canis lupus familiaris; details: read-out: Stability; in short: as §1
Trypanosoma cruzi [6] = experiment: In vivo antitrypanosomal activity against Trypanosoma cruzi Y trypomastigotes infected in Swiss mouse assessed as reduction in parasitemia at 25 mg/kg, po administered twice daily for 5 days with 2 days interval for 3 cycles and measured up to 30 days post-infection by light microscopy; assay type: functional, organism-based
In short: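 Male Swiss Webster mice infected i.p. with 10⁴ Y-strain bloodstream trypomastigotes; six per group. Oral gavage from 5 dpi for 15 days (three 5-day rounds, 2 days off): test compound 25 mg/kg b.i.d., benznidazole 100 mg/kg s.i.d. Parasites counted in 5 μL tail blood to 30 dpi; mortality followed to 53 dpi.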

[7] = target: T1, UDP-glucuronosyltransferases (UGTs); experiment: Drug metabolism in human liver S9 fraction assessed as UGT-mediated metabolism by measuring compound remaining at 5 uM incubated for 60 mins in presence of UDPGA by UPLC-MS analysis; assay type: ADME, subcellular; details: read-out: Stability; in short: as §1
[8] = Drug metabolism in mouse liver microsomes assessed as CYP450-mediated metabolism by measuring parent compound remaining at 5 uM incubated for 15 mins in presence of NADPH by UPLC-MS analysis; assay type: ADME; details: read-out: Stability; in short: as §1
[9] = Toxicity in Swiss Webster mouse infected with Trypanosoma cruzi Y trypomastigotes assessed as body weight loss at 25 mg/kg, po administered twice daily via gavage for 5 days starting from 5 days post-infection and measured daily up to 40 days post-infection; assay type: organism-based; details: in vivo
In short: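 Male Swiss Webster mice were infected i.p. with 10⁴ Y-strain trypomastigotes and treated by oral gavage for 5 days from 5 dpi. Regimens were 25 mg/kg b.i.d. (10% EtOH/citrate vehicle) or benznidazole 100 mg/kg s.i.d. Body weight and visual clinical signs were monitored, with daily mortality checks up to 40 dpi. There were six mice per group.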

[10] = Drug metabolism in dog liver microsomes assessed as CYP450-mediated metabolism by measuring parent compound remaining at 5 uM incubated for 30 mins in presence of NADPH by UPLC-MS analysis; assay type: ADME, Canis lupus familiaris; details: read-out: Stability; in short: as §1
[11] = Drug metabolism in rat liver microsomes assessed as UGT-mediated metabolism by measuring compound remaining at 5 uM incubated for 15 mins in presence of UDPGA by UPLC-MS analysis; assay type: ADME; details: read-out: Stability; in short: as §1
Trypanosoma cruzi [12] = experiment: In vivo antitrypanosomal activity against Trypanosoma cruzi Y trypomastigotes infected in Swiss mouse assessed as reduction in parasitemia at 25 mg/kg, po administered twice daily for 5 days with 2 days interval for 3 cycles in presence of cyclophosphamide by light microscopy; assay type: functional, organism-based
In short: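 Infected mice were dosed orally at 25 mg/kg b.i.d. from 5 dpi, either for 5 days or for 15 days (3 × 5 days, 2 days apart). Mice with negative parasitemia up to 30 days post-treatment then received cyclophosphamide i.p. at 50 mg/kg/day. This was given in three cycles of 4 days, each followed by 3 drug-free days. Tail-vein blood parasitemia was then read by light microscopy.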

[13] = target: T1, UDP-glucuronosyltransferases (UGTs); experiment: Drug metabolism in human liver S9 fraction assessed as UGT-mediated metabolism by measuring compound remaining at 5 uM incubated for 15 mins in presence of UDPGA by UPLC-MS analysis; assay type: ADME, subcellular; details: read-out: Stability; in short: as §1
[14] = Drug metabolism in rat liver microsomes assessed as CYP450-mediated metabolism by measuring parent compound remaining at 5 uM incubated for 60 mins in presence of NADPH by UPLC-MS analysis; assay type: ADME; details: read-out: Stability; in short: as §1
[15] = Drug metabolism in mouse liver microsomes assessed as UGT-mediated metabolism by measuring compound remaining at 5 uM incubated for 60 mins in presence of UDPGA by UPLC-MS analysis; assay type: ADME; details: read-out: Stability; in short: as §1
[16] = Drug metabolism in dog liver microsomes assessed as UGT-mediated metabolism by measuring compound remaining at 5 uM measured immediately in presence of UDPGA by UPLC-MS analysis; assay type: ADME, Canis lupus familiaris; details: read-out: Stability; in short: as §1
[17] = Drug metabolism in rat liver microsomes assessed as CYP450-mediated metabolism by measuring parent compound remaining at 5 uM incubated for 15 mins in presence of NADPH by UPLC-MS analysis; assay type: ADME; details: read-out: Stability; in short: as §1
[18] = target: T1, UDP-glucuronosyltransferases (UGTs); experiment: Drug metabolism in human liver S9 fraction assessed as UGT-mediated metabolism by measuring compound remaining at 5 uM measured immediately in presence of UDPGA by UPLC-MS analysis; assay type: ADME, subcellular; details: read-out: Stability; in short: as §1
[19] = Drug metabolism in mouse liver microsomes assessed as UGT-mediated metabolism by measuring compound remaining at 5 uM incubated for 30 mins in presence of UDPGA by UPLC-MS analysis; assay type: ADME; details: read-out: Stability; in short: as §1
[20] = Drug metabolism in mouse liver microsomes assessed as CYP450-mediated metabolism by measuring parent compound remaining at 5 uM measured immediately in presence of NADPH by UPLC-MS analysis; assay type: ADME; details: read-out: Stability; in short: as §1
Trypanosoma cruzi [21] = experiment: In vivo antitrypanosomal activity against Trypanosoma cruzi Y trypomastigotes infected in Swiss mouse assessed as reduction in parasitemia at 25 mg/kg, po administered twice daily via gavage for 5 days starting from 5 days post-infection and measured 8 days post-infection by light microscopic method relative to control; assay type: functional; set-up: scale not given: the % may be the effect or the level left
In short: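 Male Swiss Webster mice (18-20 g, six per group) were infected i.p. with 10⁴ Y-strain bloodstream trypomastigotes. Treatment began at 5 dpi, only in mice with detectable parasitemia. Dosing was 25 mg/kg b.i.d. by oral gavage for 5 days, using a 2.0 mg/mL formulation in 10% EtOH, 0.1 M citrate pH 3.02. Parasites in 5 μL tail-vein blood were counted microscopically up to 30 dpi, against vehicle-treated infected mice.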

[22] = Drug metabolism in dog liver microsomes assessed as UGT-mediated metabolism by measuring compound remaining at 5 uM incubated for 60 mins in presence of UDPGA by UPLC-MS analysis; assay type: ADME, Canis lupus familiaris; details: read-out: Stability; in short: as §1

SMILES: Nc1ccnc2c1c(I)cn2[C@@H]1O[C@H](CO)[C@@H](O)[C@H]1O
- remaining at 0.5 h, 5 µM [1]: 99%
- remaining at 0 min, 5 µM [2]: 100%
- EC50 (Trypanosoma cruzi [3]): > 5 µM
- EC50 [4]: > 64 µM
- remaining at 0.25 h, 5 µM [5]: 94%
- Activity (Trypanosoma cruzi [6]): Active
- remaining at 1 h, 5 µM [7]: 100%
- remaining at 0.25 h, 5 µM [8]: 96%
- Activity [9]: Non-Toxic
- remaining at 0.5 h, 5 µM [10]: 96%
- remaining at 0.25 h, 5 µM [11]: 97%
- Activity (Trypanosoma cruzi [12]): inactive
- remaining at 0.25 h, 5 µM [13]: 99%
- remaining at 1 h, 5 µM [14]: 85%
- remaining at 1 h, 5 µM [15]: 101%
- remaining at 0 min, 5 µM [16]: 100%
- remaining at 0.25 h, 5 µM [17]: 88%
- remaining at 0 min, 5 µM [18]: 100%
- remaining at 0.5 h, 5 µM [19]: 103%
- remaining at 0 min, 5 µM [20]: 100%
- Activity (Trypanosoma cruzi [21]): 95%
- remaining at 1 h, 5 µM [22]: 84%
